# 697 NFkB inh: lowers PMA/ionomycin-induced NF-kB signal in 697 B cells | 697 B-cell NF-kB luciferase reporter, 16 h | inhibition, % at 4 µM | 330,000 tested, 0.33% active; in the data active means inhibition above about 35%
# UPR XBP1 act: adaptive UPR (XBP1) activation | CHO-XBP1 luciferase reporter, IRE1-XBP1 UPR activation, luminescence; percent of tunicamycin response, DMSO as zero | activation, % at 20 µM | 330,000 tested, 0.33% active | AID 463104;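 active means versus positive control, 20 µM dose yields 30% or more activation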;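 further: 100% = tunicamycin at 10 µg/mL and 0% = DMSO only wells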
#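 incubation = overnight seeding at 37 °C, 6 h compound treatment at 37 °C | assay system = CHO-XBP1 cells stably carrying IRE1-XBP1-driven luciferase reporter | input = 1000 cells per well | detection = luciferase luminescence | dosing = single point, 20 µM final compound, 1% DMSO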
# Jurkat NFkB inh: lowers PMA/ionomycin-induced NF-kB signal in Jurkat cells; AID 435003; PMA/ionomycin-induced NF-kB luciferase reporter, luminescence; inhibition, % at 4 µM; 330,000 tested, 0.53% active; in the data active means inhibition above about 50%
# CHOP inh: inhibitors of CHOP induction in ER stress response. CHO-K1 CHOP-promoter luciferase, tunicamycin-induced, 15-18 h. inhibition, % at 10 µM. 220,000 tested, 3.8% active. AID 2732;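 active means compounds that reduced the stress-induced luciferase reporter signal by more than about 70% of percent inhibition, limit read from the data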;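 further: 0% = tunicamycin plus vehicle and 100% = wells without tunicamycin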
# CHOP UPR activ: activators of apoptotic arm of unfolded protein response (CHOP) | CHO-CHOP luciferase reporter, UPR activation, luminescence; percent of tunicamycin response over DMSO baseline | activation, % at 10 µM | 330,000 tested, 0.34% active;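 active means at 10 µM dose, activation of 40% or more, normalized to positive control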;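 further: 100% = tunicamycin at 10 µg/mL and 0% = DMSO alone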
#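 Assay system: CHO-CHOP cells, stable luciferase reporter of PERK-eIF2a-CHOP signalling / Buffer or medium: F12 plus 10% serum / Compound dosing: one dose, 10 µM in 0.5% DMSO / Times: 6 h compound treatment, 37 °C / Technique: luciferase luminescence / Read-out: % reporter activation, DMSO baseline versus tunicamycin full activation / Benchmarks: tunicamycin and DMSO controls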
# Gli-Sufu antag: blocks Gli-Sufu signaling in a luciferase reporter; Sufu-KO-LIGHT fibroblasts, Gli luciferase reporter luminescence; inhibition, % at 5 µM; 340,000 tested, 0.74% active;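 active means inhibition above about 55%, limit read from the data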;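 further: 0% = DMSO-treated cells and 100% = wells with medium but no cells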
# Jurkat NFkB conf: inhibitors of the PMA/ionomycin-induced NF-kB reporter in Jurkat cells, retest; shares compounds with Jurkat NFkB inh; Jurkat NF-kB luciferase, 16 h; inhibition, % at 4 µM; 2,700 tested, 27% active; AID 435020;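 active means inhibition reaching about 45% at 4 µM in either replicate, limit read from the data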;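 further: plate controls were PMA/ionomycin stimulated DMSO wells for no effect and unstimulated DMSO wells for full effect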
# An asterisk follows results filed as active; x = not tested or not shown. Rows were chosen to be rich in hits. Some 3.9% of all compounds tested hit in one or more screens of this group.
SMILES,697 NFkB inh,UPR XBP1 act,Jurkat NFkB inh,CHOP inh,CHOP UPR activ,Gli-Sufu antag,Jurkat NFkB conf
COc1ccc(NS(=O)(=O)c2cc(NC(=O)c3ccc(=O)[nH]c3)ccc2N2CCCC2)cc1,-46,-4,63*,x,2,-4,19
COc1ccc(C[C@H](N)C(=O)N[C@H]2[C@@H](O)[C@H](n3cnc4c(N(C)C)ncnc43)O[C@@H]2CO)cc1,-5,26,100*,x,35,90*,88*
CCC(CC)c1nnc(NC(=O)C2CC(=O)N(C3CCCC3)C2)s1 (configuration not stated),4,-3,17,x,0,-7,x
COc1ccc(-c2csc(NCCc3nc4cc(Cl)c(Cl)cc4n3CCCO)n2)cc1,-1,-6,-11,x,3,16,x
CN(C)c1ccc2c(c1)OC(N)=C(C#N)C2c1cccc(F)c1 (configuration not stated),-101,8,77*,x,-1,52,55*
O=S(=O)(CC(O)CS(=O)(=O)c1ccc(Cl)cc1)c1ccccc1 (configuration not stated),16,-2,4,-9,0,1,x
Cc1ccc(CNC(=O)Cc2ccc(-c3ccccc3)cc2)cc1,21,2,63*,4,-1,45,17
COc1ccccc1/C=N/NS(=O)(=O)c1ccccc1,-20,-2,91*,x,0,3,9
CCC1(c2ccccc2)NC(=O)N(CC(=O)Nc2cc(C(F)(F)F)ccc2N2CCCC2)C1=O (configuration not stated),10,-1,54*,x,3,8,-17
CCOC(=O)c1[nH]c(C)c(C(=O)Nc2ccc(C)cc2C)c1C,-62,-1,53*,x,0,-19,42
CCN(CC)CCNC(=O)c1ccc2c(c1NCCO)C(=O)c1ccccc1C2=O,-35,-7,86*,-15,5,42,47*
CC(CC(=O)c1cccs1)CC(=O)c1cccs1,-24,4,-59,16,3,-40,x
CC(C)(C)N1C(=O)Cc2c1nc(N)c1c(N)nc(N3CCCCC3CO)c(C#N)c21 (configuration not stated),-45,-5,56*,-41,23,14,21
CC1=C(C(=O)OCC2CCCCC2)C(c2ccc(O)cc2)NC(=O)N1 (configuration not stated),-16,0,-6,x,-1,8,x
C=CCOc1c(Cl)cc(CNc2ccc(C)c(Cl)c2)cc1OC,5,5,60*,21,-2,x,36
CSc1ccc(S(=O)(=O)N2c3ccccc3CC2C)cc1 (configuration not stated),-4,-1,55*,x,3,1,27
Cc1cccc(NC(=O)CCCN2C(=O)C(c3ccccc3)Oc3cccnc32)c1C (configuration not stated),-26,-6,12,x,2,7,x
CC(=O)c1ccc(Nc2cc(C)nc3c(C)cccc23)cc1,-100,2,56*,-21,3,-5,27
CCOc1cc(-c2nc(-c3ccc(OC)cc3)no2)cc(OCC)c1OCC,28,0,17,26,1,-8,x
COc1cccc(C(=O)N2N=C(c3cccc(OC)c3)CC2(O)C(F)(F)F)c1 (configuration not stated),-8,-2,3,68,1,-1,x
CC(=O)/C(=N\Nc1ccccc1)Sc1cccc2cccnc12,-17,1,4,15,1,3,x
Fc1ccc(Nc2ccc3ccccc3n2)c(F)c1,-242,-4,-211,51,1,-169,-138
Cc1cc(=O)[nH]c2nnc(-c3ccc(Br)cc3)n12,-79,-6,-24,x,1,-37,x
Cc1ccc(-c2nc3sc4c(c3c(=O)n2N)CCCC4)cc1,-192,1,-188,36,1,-79,-122
C[n+]1ccc(/C=C/c2ccccc2O)c2ccccc21,0,-1,13,-2,0,2,x
